Measurements of several laboratories.
Each line is one published result; the experiments were not run side by side.
Target: Ephrin type-A receptor 5 (EPHA5, Homo sapiens, UniProt P54756)

Compound	read-out	mode	technique	concentration	measurement	result
CC(C)(C)c1cc(C=C(C#N)C#N)cc(Br)c1O	enzyme activity	inhibitor	–	0.5 µM	remaining activity	106%
Cc1nn(C)cc1-c1nc2c(N3CCN(Cc4ccc(Cl)cc4)CC3)c(Cl)cnc2[nH]1	binding	–	competition with immobilised ligand	1 µM	remaining binding	100%
Cn1cc(-c2cc(F)cc(N3CCn4c(cc5c4CCCC5)C3=O)c2CO)cc(Nc2ccc(N3CCN(C4COC4)CC3)cn2)c1=O	enzyme activity	inhibitor	–	0.1 µM	inhibition	11%
COc1ncccc1-c1cnn2ccc(N3CCN(C(=O)OC(C)C)CC3)nc12	binding	–	competition with immobilised ligand	1 µM	remaining binding	100%
C#Cc1n[nH]c2c(-c3cn([C@@H](C)c4ccccc4)c(=O)[nH]c3=O)cc(F)cc12	enzyme activity	inhibitor	–	0.1 µM	inhibition	5.4%
Cn1cc(-c2cccc(N3CCc4c(sc5c4CC(C)(C)C5)C3=O)c2CO)cc(Nc2ccncn2)c1=O	enzyme activity	inhibitor	–	1 µM	inhibition	1%
Cn1cncc1[C@@](O)(COc1ccc(C#N)cc1-c1ccc(OC(F)(F)F)cc1)c1ccc(C#N)cc1	cell-free assay	–	competition with immobilised ligand	1 µM	remaining binding	67%
O=c1[nH]c2ccccc2n1C1CCN(Cc2ccc(-c3[nH]c4cc5ncnc5cc4nc3-c3ccccc3)cc2)CC1	cell-free assay	–	–	0.5 µM	remaining signal	102%
COc1cc(Nc2ncc(F)c(Nc3ccc4c(n3)NC(=O)C(C)(C)O4)n2)cc(OC)c1OC	binding	–	competition with immobilised ligand	10 µM	inhibition	64%
C#Cc1n[nH]c2c(-c3cn([C@@H](C)c4ccccn4)c(=O)[nH]c3=O)cc(F)cc12	enzyme activity	inhibitor	–	0.1 µM	inhibition	8.9%
